Measured values: ChEMBL document CHEMBL1129428 (J Med Chem, 1996)

Experiments:
Mus musculus [1] = test: Anticonvulsant activity after intraperitoneal injection into mice by using MES screen test after 0.5 hr; format: functional
Mus musculus [2] = test: Anticonvulsant activity after intraperitoneal injection into mice measured in a maximal electroshock scree (MES) screen; format: functional
Mus musculus [3] = test: Compound was tested for toxicity after intraperitoneal injection into mice by using toxicity screen test after 4 hr; format: organism-based; conditions: in vivo, ip
Summary of the method: (§1)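 Mice injected intraperitoneally at 30, 100 and 300 mg/kg and examined 0.5 and 4 h afterwards. Each entry is the minimum dose giving activity (MES protection, scPTZ protection, or rotorod failure for neurotoxicity) in half or more of the mice. Activity is called absent if nothing occurs at 300 mg/kg.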

Rattus norvegicus [4] = test: Compound was tested for anticonvulsant activity after Oral Administration into Rats by using MES screen test after 0.25h,dose 12.5 mg/kg; number of rats out of four which were protected; format: functional
Summary of the method: (§2)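 Rats received the compound orally. […] Rats were tested in the MES screen at 0.25, 0.5, 1, 2 and 4 h. Each value is the number of rats protected out of 4. The test followed NINDS procedures.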

Rattus norvegicus [5] = test: Compound was tested for anticonvulsant activity after Oral Administration into Rats by using MES screen test after 1h,dose 12.5 mg/kg; number of rats out of four which were protected; format: functional; summary of the method: as §2
Rattus norvegicus [6] = test: Anticonvulsant activity after oral administration into rats; format: functional; parameters: concentration or dose not given beside the values
Rattus norvegicus [7] = test: Compound was tested for anticonvulsant activity after Oral Administration into Rats by using MES screen test after 2h,dose 12.5 mg/kg; number of rats out of four which were protected; format: functional; summary of the method: as §2
Rattus norvegicus [8] = test: Compound was tested for anticonvulsant activity after Oral Administration into Rats by using MES screen test after 4h,dose 12.5 mg/kg; number of rats out of four which were protected; format: functional; summary of the method: as §2
Mus musculus [9] = test: Toxicity after intraperitoneal injection into mice by using toxicity screen test after 0.5 hr; format: organism-based; conditions: in vivo, ip; summary of the method: as §1
Mus musculus [10] = test: Anticonvulsant activity after intraperitoneal injection into mice by using scPTZ screen after 0.5 hr; format: functional
Rattus norvegicus [11] = test: Compound was tested for anticonvulsant activity after Oral Administration into Rats by using MES screen test after 0.25h,dose 12.5 mg/kg; No activity was demonstarted; format: functional, organism-based; parameters: dose 12.5 mg/kg; summary of the method: as §2
Mus musculus [12] = test: Anticonvulsant activity after intraperitoneal injection into mice by using scPTZ screen test after 4 hr; format: functional
Rattus norvegicus [13] = test: Compound was tested for anticonvulsant activity after Oral Administration into Rats by using MES screen test after 0.5h,dose 12.5 mg/kg; No activity was demonstarted; format: functional, organism-based; parameters: dose 12.5 mg/kg; summary of the method: as §2
Rattus norvegicus [14] = test: Compound was tested for anticonvulsant activity after Oral Administration into Rats by using MES screen test after 2h,dose 50 mg/kg; number of rats out of four which were protected; format: functional; summary of the method: as §2
Rattus norvegicus [15] = test: Compound was tested for anticonvulsant activity after Oral Administration into Rats by using MES screen test after 0.5h,dose 50 mg/kg; number of rats out of four which were protected; format: functional; summary of the method: as §2
Rattus norvegicus [16] = test: Compound was tested for anticonvulsant activity after Oral Administration into Rats by using MES screen test after 4h,dose 50 mg/kg; number of rats out of four which were protected; format: functional; summary of the method: as §2
Rattus norvegicus [17] = test: Compound was tested for anticonvulsant activity after Oral Administration into Rats by using MES screen test after 0.25h,dose 50 mg/kg; number of rats out of four which were protected; format: functional; summary of the method: as §2
Rattus norvegicus [18] = test: Compound was tested for anticonvulsant activity after Oral Administration into Rats by using MES screen test after 1h,dose 50 mg/kg; number of rats out of four which were protected; format: functional; summary of the method: as §2

Structure (SMILES) | Dose (Mus musculus [1]) [mg/kg] | Dose (Mus musculus [2]) [mg/kg] | Dose (Mus musculus [3]) [mg/kg] | Activity (Rattus norvegicus [4]) | Activity (Rattus norvegicus [5]) | Activity (Rattus norvegicus [6]) | Activity (Rattus norvegicus [7]) | Activity (Rattus norvegicus [8]) | Dose (Mus musculus [9]) [mg/kg] | Dose (Mus musculus [10]) [mg/kg] | Activity (Rattus norvegicus [11]) | Dose (Mus musculus [12]) [mg/kg] | Activity (Rattus norvegicus [13]) | Activity (Rattus norvegicus [14]) | Activity (Rattus norvegicus [15]) | Activity (Rattus norvegicus [16]) | Activity (Rattus norvegicus [17]) | Activity (Rattus norvegicus [18])
CC/C(=N/NC(N)=O)c1ccccc1Oc1ccc(Cl)cc1 | 300 | 300 | – | – | – | – | – | – | – | – | – | – | – | – | – | – | – | –
CC/C(=N/NC(N)=O)c1ccccc1Oc1ccc(Br)cc1 | – | – | 300 | – | – | – | – | – | – | – | – | – | – | – | – | – | – | –
CCCc1ccccc1Oc1ccc(/C=N/NC(N)=O)cc1 | 100 | 30 | – | 3 | 4 | 3 | 4 | 4 | 300 | – | – | – | – | – | – | – | – | –
Cc1cc(Oc2ccc(/C=N/NC(N)=O)cc2)ccc1F | 30 | 30 | – | 2 | 4 | 4 | 4 | 4 | 300 | – | – | – | – | – | – | – | – | –
N=C(S)N/N=C/c1ccc(Sc2ccc(F)cc2)cc1 | 100 | 100 | 100 | – | 2 | 1 | 1 | 1 | – | 100 | No activity | 100 | – | – | – | – | – | –
NC(=O)N/N=C/c1ccc(Oc2ccc3ccccc3c2)cc1 | 100 | 100 | – | 1 | 3 | – | 4 | 4 | – | – | – | 300 | No activity | – | – | – | – | –
C/C(=N/NC(N)=O)c1ccccc1Oc1ccc(Cl)cc1 | 300 | 300 | 300 | – | – | – | – | – | 300 | 300 | – | 300 | – | – | – | – | – | –
O=CN/N=C/c1ccc(Oc2ccc(F)cc2)cc1 | 300 | 300 | 300 | – | – | – | – | – | – | – | – | 300 | – | – | – | – | – | –
NC(=O)C(=O)N/N=C/c1ccc(Oc2ccc(F)cc2)cc1 | – | – | 300 | – | – | – | – | – | 300 | – | – | – | – | – | – | – | – | –
N=C(S)N/N=C/c1ccc(Oc2ccc(F)cc2)cc1 | 30 | 30 | 30 | – | 2 | 2 | 3 | 1 | 100 | 30 | No activity | 30 | – | – | – | – | – | –
C/C(=N/NC(N)=O)c1ccccc1Oc1ccccc1 | 300 | – | – | – | – | – | – | – | 300 | 300 | – | – | – | – | – | – | – | –
N#Cc1ccc(Oc2ccc(/C=N\NC(N)=O)cc2)cc1 | 30 | 30 | 100 | 2 | 4 | 4 | 4 | 4 | 300 | 30 | – | 30 | – | – | – | – | – | –
NC(=O)N/N=C/c1ccc(Oc2ccccc2Cl)cc1 | 30 | 30 | – | – | – | – | – | – | 300 | 100 | – | 300 | – | 4 | 4 | 4 | 3 | 4
CCCCCCCOc1ccc(Oc2ccc(/C=N/NC(N)=O)cc2)cc1 | – | – | – | – | – | – | – | – | 300 | – | – | – | – | – | – | – | – | –
Cc1ccc(Oc2ccc(/C=N/NC(N)=O)cc2)cc1C | 100 | 30 | 300 | – | 4 | 2 | 4 | 4 | – | 300 | No activity | – | – | – | – | – | – | –
CCCCCCCCc1ccc(Oc2ccc(/C=N/NC(N)=O)cc2)cc1 | – | 300 | – | – | – | – | – | – | – | – | – | – | – | – | – | – | – | –
Cc1cc(I)ccc1Oc1ccc(/C=N/NC(N)=O)cc1 | 30 | 30 | 100 | 2 | 4 | 4 | 4 | 4 | 300 | – | – | – | – | – | – | – | – | –
NC(=O)N/N=C/c1ccc(Oc2ccc(Cl)cc2)cc1 | 30 | 30 | 30 | – | – | – | – | – | 300 | 30 | – | – | – | 4 | 4 | 4 | 4 | 4
Cc1cc(Oc2ccc(/C=N/NC(N)=O)cc2)ccc1Cl | 30 | 30 | 100 | 1 | 4 | 4 | 4 | 4 | 300 | 300 | – | – | – | – | – | – | – | –
NC(=O)N/N=C/c1ccc(Oc2ccc(F)cc2Br)cc1 | 100 | 100 | 300 | – | – | – | – | – | 300 | 300 | – | – | – | 4 | 4 | 4 | 4 | 4
C/C(=N/NC(N)=O)c1ccccc1Oc1ccc(Br)cc1 | – | – | – | – | – | – | – | – | 300 | – | – | – | – | – | – | – | – | –
Cc1cc(Cl)ccc1Oc1ccc(/C=N/NC(N)=O)cc1 | 30 | 30 | 100 | – | 4 | 3 | 4 | 4 | 300 | 30 | No activity | 30 | – | – | – | – | – | –
NC(=O)N/N=C\c1ccc(S(=O)(=O)c2ccccc2)cc1 | – | 300 | – | – | – | – | – | – | – | – | – | – | – | – | – | – | – | –
NC(=O)N/N=C\c1ccc(Oc2cccc(F)c2)cc1 | 30 | 300 | 300 | – | – | – | – | – | 300 | 100 | – | – | – | 4 | 4 | 4 | 4 | 4
NC(=O)N/N=C/c1ccc(Oc2ccc(F)cc2F)cc1 | 30 | 30 | – | – | – | – | – | – | – | 100 | – | – | – | 4 | 4 | 4 | 3 | 4
NC(=O)N/N=C/c1ccc(Oc2ccc(I)cc2)cc1 | 30 | 30 | 100 | – | – | – | – | – | 300 | 100 | – | 300 | – | 4 | 4 | 4 | 3 | 4
